# Measurements published in ChEMBL document CHEMBL1139252, “Inhibition of purple acid phosphatase with alpha-alkoxynaphthylmethylphosphonic acids” (Bioorg Med Chem Lett, 2009).
# Activity calls are given as the source filed them. No cut-off for these calls is given here.
# Tests used:
# [1] = organism: Sus scrofa; test: Inhibition of pig PAP at pH 4.9
# Procedure, shortened: (§1)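 Each enzyme was run at its own pH optimum: red kidney bean PAP at pH 6.2 and pig PAP at pH 4.9. IC50 values were determined experimentally. Separate inhibition constants were derived for binding to the free enzyme and to the enzyme–substrate complex.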
# [2] = molecular target: T1, Fe(3+)-Zn(2+) purple acid phosphatase (Phaseolus vulgaris) (UniProt P80366); test: Inhibition of red kidney bean PAP at pH 6.2; procedure, shortened: as §1
# T1 sequence (whole entry): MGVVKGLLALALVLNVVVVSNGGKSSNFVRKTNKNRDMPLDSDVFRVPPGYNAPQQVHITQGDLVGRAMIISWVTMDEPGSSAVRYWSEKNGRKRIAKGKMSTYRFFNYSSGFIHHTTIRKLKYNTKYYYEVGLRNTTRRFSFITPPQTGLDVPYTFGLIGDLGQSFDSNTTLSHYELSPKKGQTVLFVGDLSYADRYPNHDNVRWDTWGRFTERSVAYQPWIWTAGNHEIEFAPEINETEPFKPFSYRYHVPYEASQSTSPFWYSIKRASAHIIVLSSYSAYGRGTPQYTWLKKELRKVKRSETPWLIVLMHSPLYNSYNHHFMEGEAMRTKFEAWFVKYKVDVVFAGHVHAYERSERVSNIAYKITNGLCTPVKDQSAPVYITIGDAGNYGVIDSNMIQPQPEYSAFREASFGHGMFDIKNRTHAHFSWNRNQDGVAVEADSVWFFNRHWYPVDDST
# [3] = organism: Sus scrofa; test: Activity of pig PAP at pH 4.9
# [4] = organism: Homo sapiens; test: Inhibition of human PAP
Structure (SMILES),Kic [1] [mM],Kiuc [1] [mM],logIC50 [1],Kic [2] [mM],Kiuc [2] [mM],logIC50 [2],Km [3] [µM],Activity [4]
CCCCCCCCOC(c1cccc2ccccc12)P(=O)(O)O (racemic),0.023,0.044,-1.5,0.05,0.129,-1,1500,
O=P(O)(O)C(O)c1cccc2ccccc12 (configuration not stated),,,,,,0.7,,inactive
O=P(O)(O)Cc1cccc2ccccc12,,,,,,> 0.845,,

# More lines, main results first:
Kic [1] [mM],Kiuc [1] [mM],logIC50 [1],Kic [2] [mM],Kiuc [2] [mM],logIC50 [2],Km [3] [µM],Structure (SMILES),Activity [4]
,,-0.37,1.47,1.43,0,2650,CCCCCCOC(c1cccc2ccccc12)P(=O)(O)O (racemic),
0.017,0.02,-1.7,0.004,0.03,-2.1,1130,CCCCCCCCCCOC(c1cccc2ccccc12)P(=O)(O)O (racemic),
